In ChEMBL document CHEMBL1146521, “Sesquiterpene lactones from Anthemis altissima and their anti-Helicobacter pylori activity” (2003):
In brackets after ≈: the same amount, converted by molar mass. Activity calls are given as the source filed them. The rule behind the calls is not given here.

Assays:
Pseudomonas aeruginosa = test: Antimicrobial activity against Pseudomonas aeruginosa ATCC 27853 after 36 hrs under aerobic condition by microdilution method; format: functional, organism-based
How it was run: (§1)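 Bacteria grown overnight at 37 °C in tryptone soya broth (~10^9 cells/mL), then diluted in sterile saline to about 1.0 × 10^5 per well. Broth serial microdilution with compounds predissolved in DMSO, at final […]; DMSO ≤1%. Incubated 36 h at 37 °C. MIC = lowest concentration with no visible growth under binocular microscope. Inocula checked on TSA. Controls: DMSO, streptomycin.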

Proteus mirabilis = test: Antimicrobial activity against Proteus mirabilis isolates after 36 hrs under aerobic condition by microdilution method; format: functional; how it was run: as §1
Bacillus cereus = test: Antimicrobial activity against Bacillus cereus isolate after 36 hrs under aerobic condition by microdilution method; format: functional; how it was run: as §1
Staphylococcus aureus = test: Antimicrobial activity against Staphylococcus aureus ATCC 6538 after 36 hrs under aerobic condition by microdilution method; format: functional; settings: ATCC 6538, 36 h; how it was run: as §1
Helicobacter pylori [1] = test: Antimicrobial activity against Helicobacter pylori isolates after 3 days under microaerobic condition by microdilution method
Escherichia coli = test: Antimicrobial activity against Escherichia coli ATCC 35218 after 36 hrs under aerobic condition by microdilution method; format: functional; settings: ATCC 35218, 36 h; how it was run: as §1
Micrococcus flavus = test: Antimicrobial activity against Micrococcus flavus ATCC 10240 after 36 hrs under aerobic condition by microdilution method; format: functional; settings: ATCC 10240, 36 h; how it was run: as §1
Helicobacter pylori [2] = test: Antimicrobial activity against Helicobacter pylori isolates after 36 hrs under […] condition by microdilution method; format: functional

Compound	Activity (Pseudomonas aeruginosa)	Activity (Proteus mirabilis)	MIC (Bacillus cereus) [µg/mL]	MIC (Staphylococcus aureus) [µg/mL]	MIC (Helicobacter pylori [1]) [µg/mL]	MIC (Escherichia coli) [µg/mL]	Activity (Helicobacter pylori [1])	MIC (Micrococcus flavus) [µg/mL]	Activity (Helicobacter pylori [2])	MIC (Proteus mirabilis) [µg/mL]
C=C1C(=O)O[C@H]2C[C@@]3(C)[C@H](C(C)=CC[C@@H]3O)[C@@H](O)[C@H]12 [ALTISSIN]	inactive	inactive	12.5 (≈ 47.3 µM)	50 (≈ 189 µM)	50 (≈ 189 µM)	–	–	–	–	–
COc1c(-c2ccc(O)c(O)c2)oc2cc(O)cc(O)c2c1=O [3-O-METHYLQUERCETIN]	inactive	inactive	–	–	12.5 (≈ 39.5 µM)	50 (≈ 158 µM)	–	–	–	–
O=C(/C=C/c1ccc(O)c(O)c1)O[C@@H]1C[C@](O)(C(=O)O)C[C@@H](O)[C@H]1O [CHLOROGENIC ACID]	inactive	inactive	–	–	6.25 (≈ 17.6 µM)	–	–	–	–	–
O=C1C[C@@H](c2ccc(O)c(O)c2)Oc2cc(O)cc(O)c21 [ERIODICTYOL]	inactive	inactive	–	–	50 (≈ 173 µM)	–	–	–	–	–
COc1ccc(-c2oc3cc(O)c(OC)c(O)c3c(=O)c2OC)cc1O	inactive	inactive	–	–	–	–	–	–	–	–
O=c1cc(-c2ccc(O)cc2)oc2cc(O)cc(O)c12	inactive	inactive	–	–	–	–	inactive	–	–	–
COc1ccc(-c2oc3cc(O)cc(O)c3c(=O)c2O)cc1 [KAEMPFERIDE]	inactive	inactive	25 (≈ 83.3 µM)	–	6.25 (≈ 20.8 µM)	–	–	50 (≈ 167 µM)	–	–
O=c1c(O)c(-c2ccc(O)c(O)c2)oc2cc(O)cc(O)c12 [QUERCETIN]	inactive	inactive	50 (≈ 165 µM)	–	50 (≈ 165 µM)	–	–	–	–	–
C=C1C(=O)O[C@H]2C[C@@]3(C)[C@H](O)CCC(=C)[C@@H]3[C@@H](O)[C@H]12	inactive	inactive	50 (≈ 189 µM)	50 (≈ 189 µM)	50 (≈ 189 µM)	50 (≈ 189 µM)	–	50 (≈ 189 µM)	–	–
O=c1c(O[C@@H]2O[C@H](CO)[C@@H](O)[C@H](O)[C@H]2O)c(-c2ccc(O)c(O)c2)oc2cc(O)cc(O)c12 [ISOQUERCETIN]	inactive	inactive	–	–	25 (≈ 53.8 µM)	–	–	–	–	–
O=C1c2c(O)cc(O)cc2O[C@H](c2ccc(O)c(O)c2)[C@H]1O [(+)-TAXIFOLIN]	inactive	inactive	–	–	25 (≈ 82.2 µM)	–	–	–	–	–
COc1cc(O)c2c(=O)c(O)c(-c3ccc(O)c(O)c3)oc2c1 [RHAMNETIN]	inactive	inactive	–	–	50 (≈ 158 µM)	–	–	–	–	–
COc1cc(-c2oc3cc(O)cc(O)c3c(=O)c2O)ccc1O	inactive	inactive	–	–	–	–	–	–	inactive	–
C=C1C(=O)O[C@H]2/C=C(\C)[C@@H](O)CC/C(C)=C/[C@@H](O)[C@H]12 [TATRIDIN A]	inactive	inactive	50 (≈ 189 µM)	50 (≈ 189 µM)	12.5 (≈ 47.3 µM)	–	–	–	–	–
CN[C@@H]1[C@H](O[C@H]2[C@H](O[C@H]3[C@H](O)[C@@H](O)[C@H](N=C(N)N)[C@@H](O)[C@@H]3N=C(N)N)O[C@@H](C)[C@]2(O)C=O)O[C@@H](CO)[C@H](O)[C@H]1O [STREPTOMYCIN]	–	–	100 (≈ 172 µM)	100 (≈ 172 µM)	–	200 (≈ 344 µM)	–	100 (≈ 172 µM)	–	400 (≈ 688 µM)
C=C1C(=O)O[C@H]2CC(=C)[C@@H](O)CC/C(C)=C/[C@@H](O)[C@H]12 [TATRIDIN B]	inactive	inactive	50 (≈ 189 µM)	50 (≈ 189 µM)	50 (≈ 189 µM)	50 (≈ 189 µM)	–	50 (≈ 189 µM)	–	–
C=C1C(=O)O[C@H]2C[C@@]3(C)[C@H](O)CC=C(C)[C@@H]3[C@@H](O)[C@H]12	inactive	inactive	25 (≈ 94.6 µM)	50 (≈ 189 µM)	12.5 (≈ 47.3 µM)	–	–	–	–	–
